This passage reports IC50 and minimal effective dose results from ChEMBL document CHEMBL1125837, “Nicotinamide ethers: novel inhibitors of calcium-independent phosphodiesterase and [3H]rolipram binding” (J Med Chem, 1991).

By IC50 is commonly meant the midpoint of a concentration-inhibition curve.

Assay [1] concerns the target T1, Phosphodiesterase 4 (Rattus norvegicus, UniProt P14270+P14646+P14644+P54748). Kind of assay: Inhibition of [3H]rolipram binding to rat brain membranes. It is filed as cell membranes, Membrane. The procedure, abridged: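 Rat brain homogenized in ice-cold 50 mM Tris/1.2 mM MgCl2, pH 8.0, washed twice by centrifugation and used at 0.5 mg protein/mL. Incubated with [3H]rolipram and test compound at various concentrations for 30 min at 25 °C, in triplicate. Glass-fiber filtration, three ice-cold washes, scintillation counting. IC50 from semilog plots of percent inhibition vs concentration.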

Assay [2] has as its target T1, Phosphodiesterase 4. Nature of the assay: Inhibition of [3H]cAMP (NEN NET-275) binding to Calcium-Independent Phosphodiesterase from rat brain. In outline: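 Enzyme from fresh rat brain (Davis method). Test compound or vehicle with enzyme in [3H]cAMP substrate in Tris-HCl/MgCl2 buffer, 37 °C for 8 min, in triplicate. Stopped by boiling 2 min. Carrier 5'-AMP added; boronate affinity gel separated [3H]-5'-AMP from cAMP, and product counted by scintillation. IC50 from dose-response curves of three log concentrations, each in triplicate.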

The species entered for assay [3] is Mus musculus. Kind of assay: Minimal effective peroral dose in mouse reserpine hypothermia test. It is filed as functional. To be noted: po, read-out: MED.

On to `COC(=O)c1cccc(Oc2ncccc2C(=O)NCc2ccccc2)c1`, for which the IC50 in assay [1] is 6.6 µM; in assay [2], 1.4 µM. Besides, the minimal effective dose in assay [3] was found to be 0.001 mg/kg.
For `O=C(NCc1ccccc1)c1cccnc1Oc1cccc(C(F)(F)F)c1`, in that order: 54 µM, 6.5 µM and 3.2 mg/kg.
With `O=C(NCc1ccccc1)c1cccnc1Oc1ccccc1`, the values for the 50% inhibitory concentration (IC50) in assay [1] and in assay [2] were 49 µM and 1.8 µM, respectively. In addition, in assay [3], the minimal effective dose was 0.32 mg/kg.
The corresponding values for `O=C(NCc1ccccc1)c1cccnc1Oc1ccc(F)cc1` are 37 µM, 2.9 µM and 0.01 mg/kg.
For `N#Cc1cccc(Oc2ncccc2C(=O)NCc2ccccc2)c1`, in that order: 22 µM, 9.8 µM and 0.1 mg/kg.
The corresponding values for `CC(C)NC(=O)c1cccnc1Oc1ccc(F)cc1` are 26 µM, 3.1 µM and 0.001 mg/kg.
For `O=C(NCc1ccccc1)c1cccnc1Oc1ccccc1F`, the IC50 in assay [1] was above 100 µM; in assay [2], 10 µM. In addition, the minimal effective dose in assay [3] was 0.01 mg/kg.
For `O=C(NCc1ccc(F)cc1)c1cccnc1Oc1ccc(F)cc1`, in that order: 51 µM, 4 µM and 0.01 mg/kg.
The corresponding values for `COc1ccc(CNC(=O)c2cccnc2Oc2ccc(F)cc2)cc1` are 26 µM, 0.73 µM and 3.2 mg/kg.
Take `O=C(NCc1ccccc1)c1cccnc1OC1CC2CCC1C2` (stereo unspecified): the IC50 is 27 µM in assay [1] and 0.22 µM in assay [2]. Further, the minimal effective dose in assay [3] came to 1 mg/kg.
The corresponding values for `O=C(NCc1ccccc1)c1cccnc1Oc1cccc(F)c1` are 29 µM, 1.8 µM and 0.01 mg/kg.
Regarding `O=C(Nc1ccccc1)c1cccnc1Oc1ccc(F)cc1`, the IC50 in assay [1] turned out to be 43 µM; in assay [2], 2.2 µM. Moreover, the minimal effective dose in assay [3] worked out at 0.001 mg/kg.
For `O=C(NCc1ccccc1)c1cccnc1Oc1ccc(Cl)c(Cl)c1`, in that order: 19 µM, 2.2 µM and above 3.2 mg/kg.
For `COc1ccccc1Oc1ncccc1C(=O)NCc1ccccc1`, in that order: above 100 µM, above 10 µM and above 3.2 mg/kg.
The corresponding values for `COc1ccc(Oc2ncccc2C(=O)NCc2ccccc2)cc1` are 100 µM, 3.1 µM and 0.01 mg/kg.
`Cc1ccc(CNC(=O)c2cccnc2Oc2ccc(F)cc2)cc1`: the IC50 in assay [1] stood at 25 µM; in assay [2], 0.54 µM. In addition, in assay [3], the minimal effective dose was 0.001 mg/kg.
For `COc1cccc(Oc2ncccc2C(=O)NCc2ccccc2)c1`, in that order: 23 µM, 2.5 µM and 0.01 mg/kg.
